Reference: ChEMBL document CHEMBL5376028, “Discovery of dual-action phenolic 4-arylidene-isoquinolinones with antioxidant and α-glucosidase inhibition activities” (RSC Med Chem, 2024)
Calls of active or inactive are those of the source. No cut-off for these calls is given here.

Columns and labels:
Brain [1] = test: Antioxidant activity in Wistar rat brain homogenate assessed as inhibition of FeSO4-induced lipid peroxidation by measuring TBARS scavenging activity at 100 uM preincubated with compound for 30 mins followed by FeSO4 addition and measured after 1 hrs by absorbance based microplate reader relative to control; type: functional, tissue-based; set-up: scale not given: the % may be the effect or the level left; conditions: time 90.0 min
Procedure, shortened: (§1)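 Whole brains of adult male Wistar rats (200–250 g) were homogenized 1/10 in PBS pH 7.4 and spun at 800 rcf. The supernatant was adjusted to 2.666 mg protein/mL and preincubated with EDTA and compound in DMSO for 30 min at 37 °C. FeSO₄ (final 10 μM) was added for 1 h at 37 °C. TBA/TCA reagent was added, then heating at 80 °C, and A540 was read against a TMP standard curve. Inhibition % was calculated versus the DMSO control; α-tocopherol served as the standard. IC₅₀ came from linear regression, mean ± SEM of three experiments.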

[2] = Antioxidant activity assessed as DPPH radical scavenging activity at 100 uM incubated for 30 mins in dark by absorbance based analysis relative to control; type: functional
Procedure, shortened: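 The compound in DMSO was mixed with DPPH in EtOH (final 100 μM). It was incubated 30 min at 37 °C with stirring in the dark, and absorbance was read at 515 nm. Scavenging % = (C − E) × 100/C against the DPPH control.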

Alpha-glucosidase = Alpha-glucosidase (Saccharomyces cerevisiae S288c, UniProt P53341+P38158+P07265); test: Inhibition of Saccharomyces cerevisiae alpha-glucosidase using p-nitrophenyl-alpha-D-glucopyranoside as substrate pre-incubated for 10 mins followed by substrate addition and measured after 15 mins by absorbance based analysis; type: protein assay
[3] = Antioxidant activity assessed as inhibition of hydroxyl radical at 106 uM by Electron Paramagnetic Resonance based spectrophotometric analysis relative to control; type: functional
Procedure, shortened: (§2)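 Hydroxyl radicals came from a Fenton reaction: FeSO₄·7H₂O 20 μM (acid water, pH 2.5) plus H₂O₂ 200 μM, with DMPO 6000 μM spin trap in PBS pH 7.4. The compound in acetone was tested at final 106, 60, 10.66 and 3.3 μM. The DMPO–OH quartet was recorded by EPR (9.44 GHz, 8 mW, 0.1 mT modulation, 120 s sweep), and intensity was taken from the second-peak height.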

Mus musculus [4] = test: Anti-hyperglycemic activity in CDI mouse assessed as reduction in blood glucose level at 100 mg/kg preadministered with compound for 30 mins followed by sucrose administration and measured upto 3 hrs by oral sucrose tolerance test relative to control; type: functional; set-up: scale not given: the % may be the effect or the level left; conditions: time < 3.5 hrs
Procedure, shortened: (§3)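 Sucrose 3 g kg⁻¹ given orally 30 min later. Caudal vein blood glucose measured by glucometer at 0, 0.5, 1, 1.5, 2 and 3 h; % variation of glycemia calculated relative to the 0 h level.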

[5] = Antioxidant activity assessed as hydroxyl radical scavenging activity by Electron Paramagnetic Resonance based spectrophotometric analysis; type: functional; conditions: dose 3-106 µM; procedure, shortened: as §2
[6] = Antioxidant activity assessed as hydroxyl radical scavenging activity by measuring fluorescence intensity at 60 uM by Electron Paramagnetic Resonance based spectrophotometric analysis (reference value: 610 a.u.); type: functional
Procedure, shortened: (§4)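 Hydroxyl radicals generated by Fenton reaction: FeSO₄·7H₂O 20 μM (in acid water, pH 2.5) plus H₂O₂ 200 μM, with DMPO 6000 μM spin trap in PBS pH 7.4. Compound added in acetone at final 106, 60, 10.66 or 3.3 μM. The DMPO–OH quartet was recorded by EPR as the first derivative in a quartz flat cell, at 9.44 GHz, 8 mW microwave power, 0.1 mT modulation width. Intensity was taken as peak height of the second signal.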

Mus musculus [7] = test: Anti-hyperglycemic activity in CDI mouse assessed as reduction in blood glucose level preadministered with compound for 30 mins followed by sucrose administration and measured upto 3 hrs by oral sucrose tolerance test; type: functional, organism-based; conditions: dose 50-100 mg/kg, time <= 3.5 hrs; procedure, shortened: as §3
[8] = Antioxidant activity assessed as hydroxyl radical scavenging activity by measuring fluorescence intensity at 106 uM by Electron Paramagnetic Resonance based spectrophotometric analysis (reference value: 610 a.u.); type: functional; procedure, shortened: as §4
[9] = Antioxidant activity assessed as hydroxyl radical scavenging activity by measuring fluorescence intensity at 3 uM by Electron Paramagnetic Resonance based spectrophotometric analysis (reference value: 610 a.u.); type: functional; procedure, shortened: as §4
Mus musculus [10] = test: Anti-hyperglycemic activity in CDI mouse assessed as decrease in blood glucose level at 50 mg/kg preadministered with compound for 30 mins followed by sucrose administration and measured after 30 mins by oral sucrose tolerance test relative to control; type: functional; procedure, shortened: as §3
[11] = Antioxidant activity assessed as hydroxyl radical scavenging activity by measuring fluorescence intensity at 10 uM by Electron Paramagnetic Resonance based spectrophotometric analysis (reference value: 610 a.u.); type: functional; procedure, shortened: as §4
Mus musculus [12] = test: Anti-hyperglycemic activity in CDI mouse assessed as blood glucose concentration at 50 mg/kg preadministered with compound for 30 mins followed by sucrose administration and measured after 3 hrs by oral sucrose tolerance test relative to control; type: functional; conditions: time 3.5 hrs; procedure, shortened: as §3
[13] = Antioxidant activity assessed as reduction in hydroxyl concentration at 10 uM by Electron Paramagnetic Resonance based spectrophotometric analysis relative to control; type: functional; set-up: scale not given: the % may be the effect or the level left; procedure, shortened: as §2
Brain [14] = test: Antioxidant activity in Wistar rat brain homogenate assessed as inhibition of FeSO4-induced lipid peroxidation preincubated with compound for 30 mins followed by FeSO4 addition and measured after 1 hrs by TBARS assay; type: functional, tissue-based; procedure, shortened: as §1
Mus musculus [15] = test: Anti-hyperglycemic activity in CDI mouse assessed as reduction in glucose AUC at 50 mg/kg measured for 7 hrs by oral glucose tolerance test; type: functional, organism-based
COS-7 = test: Cytotoxicity against African green monkey COS-7 cells at 50 uM; type: toxicity, cell-based; conditions: chlorocebus aethiops, cos-7, 50 µM
Mus musculus [16] = test: Anti-hyperglycemic activity in CDI mouse assessed as reduction in blood glucose level at 50 mg/kg measured for 7 hrs by oral glucose tolerance test; type: functional, organism-based
[17] = Toxicity in CDI mouse; conditions: in vivo
[18] = biological target: Alpha-glucosidase (Saccharomyces cerevisiae S288c) (UniProt P53341+P38158+P07265); test: Non-competitive inhibition of Saccharomyces cerevisiae alpha-glucosidase using p-nitrophenyl-alpha-D-glucopyranoside as substrate at 1 to 2 times of IC50 pre-incubated for 10 mins followed by substrate addition and measured after 15 mins by Lineweaver-Burk plot analysis; type: protein assay; conditions: time 25.0 min
Procedure, shortened: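 The same α-glucosidase protocol was used, with enzyme and inhibitor preincubated 10 min. Reactions were started with PNPG varied from 1 to 23.1 mM at 37 °C, quenched with […] and read at 405 nm. […] Mode was assigned from Lineweaver–Burk plots.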

[19] = Rattus norvegicus, Wistar, Brain

| Compound | Activity (Brain [1]) | Activity [2] | IC50 (Alpha-glucosidase) | IC50 (Brain [14]; [19]) | also measured |
| --- | --- | --- | --- | --- | --- |
| COc1cc(/C=C2/C(=O)N(c3ccc(C(C)C)cc3)C(C(=O)NC(C)(C)C)c3ccccc32)ccc1O (stereo not drawn) | 92.4% | 67.3% | 68 µM |  |  |
| COc1cc(/C=C2/C(=O)N(c3ccc(C(C)C)cc3)C(C(=O)NC3CCCCC3)c3ccccc32)cc(OC)c1O (stereo not drawn) | 97.7% | 35.4% | 33.1 µM | 1.4 µM | inhibition [3]: 76%; Activity (Mus musculus [4]): 54%; Activity [5]: Dose-Dependent Effect; Flu intensity [6]: 256 a.u.; Activity (Mus musculus [7]): Dose-Dependent Effect; Flu intensity [8]: 150 a.u.; Flu intensity [9]: 464 a.u.; Activity (Mus musculus [10]; time 60.0 min): Active; Flu intensity [11]: 412 a.u.; Activity (Mus musculus [12]): 29%; Activity [13]: 25% |
| COc1cc(/C=C2/C(=O)N(Cc3ccccc3)C(C(=O)NC3CCCCC3)c3ccccc32)ccc1O (stereo not drawn) | 93.1% | 77.1% | 50.1 µM |  |  |
| COc1cc(/C=C2/C(=O)N(c3ccc(F)cc3)C(C(=O)NC3CCCCC3)c3ccccc32)ccc1O (stereo not drawn) | 90.5% | 67.3% | 52.5 µM |  |  |
| VITAMIN E |  |  |  |  | IC50 (Brain [14]): 6.8 µM |
| COc1cc(/C=C2/C(=O)N(c3ccc(C(F)(F)F)cc3)C(C(=O)NC3CCCCC3)c3ccccc32)cc(OC)c1O (stereo not drawn) | 99.4% | 89.9% | > 100 µM | 1.6 µM | Activity (Mus musculus [10]; time 60.0 min): Active |
| COc1cc(/C=C2/C(=O)N(c3ccc(F)cc3)C(C(=O)NC3CCCCC3)c3ccccc32)cc(OC)c1O (stereo not drawn) | 96.8% | 36.1% | 57.2 µM | 2.9 µM |  |
| COc1cc(/C=C2/C(=O)N(c3ccc(C(F)(F)F)cc3)C(C(=O)NC3CCCCC3)c3ccccc32)ccc1O (stereo not drawn) | 64.3% | 65.9% | 13.7 µM |  | Activity (Mus musculus [15]): inactive; Activity (COS-7): Non-Toxic; Activity (Mus musculus [16]): inactive; Activity [17]: Non-Toxic; Activity (Mus musculus [10]; time 60 min, 1 h): 26%; inhibition [18]: Active |
| O=c1c(O)c(-c2ccc(O)c(O)c2)oc2cc(O)cc(O)c12 | 95.7% | 97.9% |  |  |  |
| COc1cc(/C=C2/C(=O)N(c3ccc(O)cc3)C(C(=O)NC3CCCCC3)c3ccccc32)cc(OC)c1O (stereo not drawn) | 98% | 33.1% | > 100 µM | 9.8 µM |  |
| COc1cc(/C=C2/C(=O)N(c3ccc(C)cc3)C(C(=O)NC3CCCCC3)c3ccccc32)cc(OC)c1O (stereo not drawn) | 96.5% | 37.5% | 44.4 µM | 3.5 µM |  |
